From ChEMBL document CHEMBL4007508, “Discovery and Pre-Clinical Characterization of Third-Generation 4-H Heteroaryldihydropyrimidine (HAP) Analogues as Hepatitis B Virus (HBV) Capsid Inhibitors” (J Med Chem, 2017)
The source made the active and inactive calls. The rule behind the calls is not given here.

How the values were obtained:
[1] = Permeability of the compound at 150 uM after 18 hrs by PAMPA; type: physicochemical; settings: read-out: permeability
[2] = AUC (0 to infinity) in mouse plasma at 3 mg/kg, po by LC-MS/MS analysis; type: ADME, organism-based; set-up: dose 3 mg/kg, route oral, time infinity
Procedure, shortened: (§1)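 Single-dose mouse PK following standard procedures: IV 1 mg/kg and PO 3 mg/kg. Plasma CL, Vss, IV t1/2, PO Cmax, AUC(0−∞) in plasma (IV and PO) and liver (PO), and oral bioavailability F derived. Liver/plasma ratio uses the PO AUC(0−∞) values.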

[3] = Solubility of compound in phosphate buffer at pH 6.5 after one night incubation by HPLC-UV method; type: physicochemical
[4] = Acid ionization constant, pKa of the compound; type: physicochemical
[5] = Plasma clearance in mouse at 1 mg/kg, iv by LC-MS/MS analysis; type: ADME, organism-based; procedure, shortened: as §1
[6] = test system: Hepatocyte; assay: Induction of CYP3A4 mRNA expression in human primary hepatocyte after 24 hrs by real-time PCR relative to rifampicin; type: ADME, cell-based; set-up: concentration or dose not given beside the values; settings: hepatocytes
Procedure, shortened: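 CYP3A4 mRNA levels measured in primary human hepatocytes and expressed relative to the positive control rifampicin at 10 μM.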

[7] = Oral bioavailability in mouse at 3 mg/kg, by LC-MS/MS analysis; type: ADME, organism-based; settings: in vivo; procedure, shortened: as §1
[8] = Selectivity index, ratio of CC50 for HBV infected human HepDE19 cells to EC50 for HBV infected in human HepG2(2.2.15) cells
Procedure, shortened: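 Selectivity index calculated as CC50 (HepDE19, CCK-8 viability after 5 days) divided by EC50 (HBV DNA reduction in HepG2.2.15 cells, qPCR).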

[9] = AUC (0 to infinity) in mouse liver at 3 mg/kg, po by LC-MS/MS analysis; type: ADME, organism-based; set-up: dose 3 mg/kg, time infinity, route oral; procedure, shortened: as §1
[10] = Base ionization constant, pKa of the compound; type: physicochemical
[11] = Cmax in mouse at 3 mg/kg, po by LC-MS/MS analysis; type: ADME, organism-based; set-up: dose 3 mg/kg, route oral; settings: in vivo; procedure, shortened: as §1
[12] = test system: Hepatitis B virus; assay: Antiviral activity against HBV infected in human HepG2(2.2.15) cells assessed as decrease in HBV genome replication after 5 days by qPCR method; type: functional, cell-based; settings: HepG2 2.2.15, 120 h
Procedure, shortened: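 HepG2.2.15 cells (stable HBV genome, Hep G2-derived; DMEM-F12, 10% FBS, penicillin/streptomycin, 0.5 mg/mL G418) seeded 3 × 10^4/well, incubated overnight at 37 °C. Compounds serially half-log diluted in DMSO, then in medium; final DMSO 0.5%. HBV DNA extracted and quantified by qPCR.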

[13] = Volume of distribution at steady state in mouse at 1 mg/kg, iv by LC-MS/MS analysis; type: ADME, organism-based; settings: in vivo, read-out: Vdss; procedure, shortened: as §1
[14] = Apparent partition coefficient, log D of the compound at pH 7.4; type: physicochemical; settings: octanol/water
[15] = Ratio of AUC (0 to infinity) in mouse liver at 3 mg/kg, po to AUC (0 to infinity) in mouse plasma at 3 mg/kg, po by LC-MS/MS analysis; type: ADME, organism-based; settings: liver and plasma, read-out: Ratio AUC; procedure, shortened: as §1
[16] = AUC (0 to infinity) in mouse at 1 mg/kg, iv by LC-MS/MS analysis; type: ADME, organism-based; set-up: dose 1 mg/kg, time infinity, route intravenous; settings: in vivo; procedure, shortened: as §1
[17] = Cytotoxicity against HBV infected human HepDE19 cells assessed as decrease in cell viability after 5 days by CCK8 assay; type: cell-based
Procedure, shortened: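 Tetracycline-inducible HBV HepDE19 cells seeded 5 × 10^3/well and treated with compounds. After 5 days, viability read by CCK-8 (2 h, 37 °C; absorbance 450 and 630 nm).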

[18] = Fraction unbound in human plasma at 1000 nM after 5 hrs by LC-MS/MS analysis; type: ADME, cell-free
[19] = Fraction unbound in mouse plasma at 1000 nM after 5 hrs by LC-MS/MS analysis; type: ADME, cell-free
[20] = Half life in mouse at 1 mg/kg, iv by LC-MS/MS analysis; type: ADME, organism-based; settings: in vivo; procedure, shortened: as §1
[21] = molecular target: T1, Cytochrome P450 1A2 (Homo sapiens, UniProt P05177); assay: Inhibition of CYP1A2 (unknown origin); type: ADME
T1 sequence (P05177 whole entry): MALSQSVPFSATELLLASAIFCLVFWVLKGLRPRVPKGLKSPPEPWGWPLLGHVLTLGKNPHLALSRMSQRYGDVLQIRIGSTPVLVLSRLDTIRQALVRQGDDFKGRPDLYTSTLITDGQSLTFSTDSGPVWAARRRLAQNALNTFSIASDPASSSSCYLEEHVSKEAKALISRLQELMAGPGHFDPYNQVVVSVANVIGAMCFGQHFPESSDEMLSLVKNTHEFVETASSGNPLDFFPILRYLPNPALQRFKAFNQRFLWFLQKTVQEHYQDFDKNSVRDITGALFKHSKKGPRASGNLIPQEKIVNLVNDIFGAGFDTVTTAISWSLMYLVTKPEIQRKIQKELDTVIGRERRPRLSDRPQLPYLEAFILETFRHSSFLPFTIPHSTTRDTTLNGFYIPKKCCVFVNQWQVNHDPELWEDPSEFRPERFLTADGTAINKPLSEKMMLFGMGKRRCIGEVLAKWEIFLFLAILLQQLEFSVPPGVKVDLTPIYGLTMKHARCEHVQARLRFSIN
Procedure, shortened: (§2)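 CYP inhibition IC50 measured in a panel of five enzymes: CYP3A4, 2D6, 2C9, 2C19 and 1A2.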

[22] = molecular target: T2, Cytochrome P450 3A4 (Homo sapiens, UniProt P08684); assay: Inhibition of CYP3A4 (unknown origin); type: ADME; procedure, shortened: as §2
T2 sequence (P08684 whole entry): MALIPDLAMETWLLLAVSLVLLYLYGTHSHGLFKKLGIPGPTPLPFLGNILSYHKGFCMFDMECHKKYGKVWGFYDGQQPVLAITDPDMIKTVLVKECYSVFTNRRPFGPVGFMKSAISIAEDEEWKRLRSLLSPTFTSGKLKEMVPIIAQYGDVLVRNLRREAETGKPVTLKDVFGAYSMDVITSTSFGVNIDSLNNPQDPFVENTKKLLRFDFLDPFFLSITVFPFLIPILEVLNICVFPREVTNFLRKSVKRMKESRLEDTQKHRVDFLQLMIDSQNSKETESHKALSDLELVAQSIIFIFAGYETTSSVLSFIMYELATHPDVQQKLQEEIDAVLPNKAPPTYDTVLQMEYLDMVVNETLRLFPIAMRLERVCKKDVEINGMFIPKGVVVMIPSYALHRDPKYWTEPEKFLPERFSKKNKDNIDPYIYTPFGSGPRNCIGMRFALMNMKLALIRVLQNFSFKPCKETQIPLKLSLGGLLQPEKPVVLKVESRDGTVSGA

[23] = test system: Salmonella typhimurium; assay: Mutagenicity in Salmonella typhimurium by Ames test; type: toxicity; settings: salmonella enterica subsp. enterica serovar typhimurium
[24] = molecular target: Cytochrome P450 2D6 (Homo sapiens, UniProt P10635); assay: Inhibition of CYP2D6 (unknown origin); type: ADME; procedure, shortened: as §2
Cytochrome P450 2D6, sequence (P10635 whole entry): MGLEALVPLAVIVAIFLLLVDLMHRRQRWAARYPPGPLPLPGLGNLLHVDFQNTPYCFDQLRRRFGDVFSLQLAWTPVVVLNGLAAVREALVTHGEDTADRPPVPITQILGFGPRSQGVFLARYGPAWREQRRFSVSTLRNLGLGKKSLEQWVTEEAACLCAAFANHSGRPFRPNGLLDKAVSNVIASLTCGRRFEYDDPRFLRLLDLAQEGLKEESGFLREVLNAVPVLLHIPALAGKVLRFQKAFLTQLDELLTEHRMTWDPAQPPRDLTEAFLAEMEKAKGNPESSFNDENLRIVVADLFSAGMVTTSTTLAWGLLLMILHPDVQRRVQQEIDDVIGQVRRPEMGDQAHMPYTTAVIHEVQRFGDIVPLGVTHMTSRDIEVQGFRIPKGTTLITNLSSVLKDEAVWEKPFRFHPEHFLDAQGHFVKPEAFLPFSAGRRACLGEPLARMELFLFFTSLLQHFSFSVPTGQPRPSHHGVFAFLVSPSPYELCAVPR

[25] = molecular target: Cytochrome P450 2C9 (Homo sapiens, UniProt P11712); assay: Inhibition of CYP2C9 (unknown origin); type: ADME; procedure, shortened: as §2
Cytochrome P450 2C9, sequence (P11712 whole entry): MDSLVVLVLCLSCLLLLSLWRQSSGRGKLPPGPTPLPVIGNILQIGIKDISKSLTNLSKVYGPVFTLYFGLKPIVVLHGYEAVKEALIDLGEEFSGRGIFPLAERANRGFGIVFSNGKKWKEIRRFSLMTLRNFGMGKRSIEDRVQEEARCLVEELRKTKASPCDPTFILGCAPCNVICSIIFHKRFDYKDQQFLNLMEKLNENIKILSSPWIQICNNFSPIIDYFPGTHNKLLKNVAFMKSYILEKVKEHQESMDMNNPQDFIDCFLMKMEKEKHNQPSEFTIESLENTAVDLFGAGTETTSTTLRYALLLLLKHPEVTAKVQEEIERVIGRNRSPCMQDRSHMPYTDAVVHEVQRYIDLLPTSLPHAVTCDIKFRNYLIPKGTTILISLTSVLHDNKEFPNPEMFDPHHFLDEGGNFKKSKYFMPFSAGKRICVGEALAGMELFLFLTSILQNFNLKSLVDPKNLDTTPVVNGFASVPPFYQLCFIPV

[26] = molecular target: Voltage-gated inwardly rectifying potassium channel KCNH2 (Homo sapiens, UniProt Q12809); assay: (§3) Inhibition of human ERG
Voltage-gated inwardly rectifying potassium channel KCNH2, sequence (Q12809 whole entry): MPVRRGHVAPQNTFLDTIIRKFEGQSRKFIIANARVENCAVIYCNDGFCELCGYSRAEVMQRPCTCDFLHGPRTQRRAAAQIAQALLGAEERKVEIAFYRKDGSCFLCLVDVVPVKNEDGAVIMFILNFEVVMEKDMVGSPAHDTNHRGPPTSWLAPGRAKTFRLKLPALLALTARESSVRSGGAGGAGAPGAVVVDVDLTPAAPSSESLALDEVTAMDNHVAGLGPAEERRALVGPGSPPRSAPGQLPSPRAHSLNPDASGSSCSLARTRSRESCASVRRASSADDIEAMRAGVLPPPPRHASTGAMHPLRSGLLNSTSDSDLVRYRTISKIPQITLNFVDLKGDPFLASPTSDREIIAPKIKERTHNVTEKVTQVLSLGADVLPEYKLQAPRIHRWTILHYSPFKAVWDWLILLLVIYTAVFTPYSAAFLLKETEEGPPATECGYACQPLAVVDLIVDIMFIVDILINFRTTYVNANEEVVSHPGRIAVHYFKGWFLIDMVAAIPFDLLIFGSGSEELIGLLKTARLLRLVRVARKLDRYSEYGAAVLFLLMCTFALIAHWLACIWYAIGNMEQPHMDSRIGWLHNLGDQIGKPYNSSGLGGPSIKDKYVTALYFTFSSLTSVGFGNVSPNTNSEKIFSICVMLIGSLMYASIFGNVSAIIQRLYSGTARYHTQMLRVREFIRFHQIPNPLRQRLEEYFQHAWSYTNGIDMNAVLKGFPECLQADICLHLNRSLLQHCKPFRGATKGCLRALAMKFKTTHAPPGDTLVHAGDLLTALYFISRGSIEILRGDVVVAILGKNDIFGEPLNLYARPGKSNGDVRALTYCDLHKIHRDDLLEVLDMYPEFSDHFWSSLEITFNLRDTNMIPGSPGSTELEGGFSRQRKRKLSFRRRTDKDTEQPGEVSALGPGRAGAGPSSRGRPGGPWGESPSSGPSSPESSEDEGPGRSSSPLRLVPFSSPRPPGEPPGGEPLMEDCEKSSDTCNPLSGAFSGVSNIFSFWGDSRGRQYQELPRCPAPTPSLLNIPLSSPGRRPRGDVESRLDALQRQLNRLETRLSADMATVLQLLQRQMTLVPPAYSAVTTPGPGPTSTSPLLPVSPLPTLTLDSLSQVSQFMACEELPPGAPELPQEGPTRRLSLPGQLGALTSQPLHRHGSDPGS

[27] = molecular target: hERG (KCNH2) (Homo sapiens, UniProt Q12809); assay: as §3
hERG (KCNH2), sequence (Q12809 whole entry): as above

[28] = molecular target: Cytochrome P450 2C19 (Homo sapiens, UniProt P33261); assay: Inhibition of CYP2C19 (unknown origin); type: ADME; procedure, shortened: as §2
Cytochrome P450 2C19, sequence (P33261 whole entry): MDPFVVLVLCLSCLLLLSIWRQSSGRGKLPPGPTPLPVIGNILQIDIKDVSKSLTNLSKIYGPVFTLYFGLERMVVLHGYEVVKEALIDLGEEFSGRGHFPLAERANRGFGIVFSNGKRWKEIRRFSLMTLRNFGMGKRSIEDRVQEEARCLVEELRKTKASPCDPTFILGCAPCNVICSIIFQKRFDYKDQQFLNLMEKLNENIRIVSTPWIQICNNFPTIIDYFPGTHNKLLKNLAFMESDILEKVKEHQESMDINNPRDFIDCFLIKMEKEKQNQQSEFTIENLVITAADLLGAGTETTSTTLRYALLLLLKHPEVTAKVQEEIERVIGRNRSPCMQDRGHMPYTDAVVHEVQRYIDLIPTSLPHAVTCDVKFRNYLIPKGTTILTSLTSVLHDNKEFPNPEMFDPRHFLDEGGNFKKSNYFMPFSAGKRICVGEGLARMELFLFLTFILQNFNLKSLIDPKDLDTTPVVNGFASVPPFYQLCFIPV

[29] = molecular target: T2, Cytochrome P450 3A4; assay: Time dependent inhibition of CYP3A4 (unknown origin); type: ADME
[30] = test system: Hepatitis B virus; assay: Antiviral activity against HBV infected in hydrodynamic injection BALB/c mouse model assessed as reduction of viral DNA copy numbers in liver at 3 to 12.5 mg/kg, po bid after 5 days by real-time PCR method; type: functional, organism-based
Procedure, shortened: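 Female BALB/c mice hydrodynamically injected via tail vein with replication-competent HBV DNA plasmid. From 20 h post-injection, dosed orally for 5 days: 3 or 12.5 mg/kg twice daily, with vehicle and entecavir 0.1 mg/kg once daily as controls. Liver HBV DNA copies measured by real-time qPCR; six mice per group, SEM.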

[31] = Glutathione reactivity assessed as adduct formation of the compound

SMILES | Papp at 18 h, 150 µM [1] | AUC(0-inf) [2] | solubility [3] | pKa [4] | Activity [6] | Ratio CC50/EC50 [8] | AUC(0-inf) [9] | pKa [10] | Cmax [11] | EC50 [12] | Vd [13] | logD [14] | Kp [15] | CC50 at 120 h [17] | fraction unbound at 5 h, 1 µM [18] | fraction unbound at 5 h, 1 µM [19] | half-life [20] | also measured
COC(=O)C1=C(CN2CCOC[C@H]2C(=O)O)NC(c2nccs2)=N[C@H]1c1ccc(F)c(F)c1C | 2.7 ×10⁻⁶ cm/s | 344 ng·h/mL | > 604 µg/mL | < 2.5 | 56% | >50000 | 9210 ng·h/mL | 5.7 | 283 ng/mL | 0.002 µM | 1.9 L/kg | 0.44 | 27 | > 100 µM | 0.054 | 0.062 | 1.4 h | clearance [5]: 44 mL/min/kg; bioavailability [7]: 30%; AUC(0-inf) [16]: 379 ng·h/mL
CCOC(=O)C1=C(CN2CCOC[C@H]2C(=O)O)NC(c2nccs2)=N[C@H]1c1ccc(F)cc1Cl | – | – | – | – | 183% | – | – | – | – | 0.002 µM | – | – | – | > 100 µM | – | – | – | –
COC(=O)C1=C(CN2CCOC[C@H]2C(=O)O)N=C(c2nccs2)N[C@H]1c1ccc(F)cc1Cl | 1.4 ×10⁻⁶ cm/s | 962 ng·h/mL | > 666 µg/mL | 1.8 | 111% | – | 11800 ng·h/mL | 5.8 | 413 ng/mL | – | 2.5 L/kg | 0.06 | 12.3 | > 100 µM | 0.057 | 0.074 | 1.5 h | IC50 [21]: > 50 µM; IC50 [22]: > 50 µM; Activity [23]: Non-Toxic; IC50 [24]: > 50 µM; IC50 [25]: > 50 µM; inhibition (INH) [26]: Not Active; IC20 [27]: > 10 µM; IC50 [28]: > 50 µM; TDI [29]: Not Active
COC(=O)C1=C(CN2CCOC[C@H]2C(=O)O)NC(c2nccs2)=N[C@H]1c1ccc(F)cc1Cl | – | – | – | – | – | – | – | – | – | – | – | – | – | – | – | – | – | Activity [30]: Active; Stability [31]: Stable
COC(=O)C1=C(CN2CCOC[C@H]2C(=O)O)NC(c2nc(C(F)(F)F)cs2)=N[C@H]1c1ccc(F)cc1Cl | – | – | – | – | 72% | >33333 | – | – | – | 0.003 µM | – | – | – | > 100 µM | – | – | – | –
COC(=O)C1=C(CN2CCO[C@H](C)[C@H]2C(=O)O)NC(c2nccs2)=N[C@H]1c1ccc(F)cc1Cl | – | – | > 667 µg/mL | – | 81% | – | – | – | – | 0.007 µM | – | – | – | > 100 µM | – | – | – | –
CCOC(=O)C1=C(CN2CCOC[C@H]2C(=O)O)NC(c2nccs2)=N[C@H]1c1cccc(F)c1Cl | 3.3 ×10⁻⁶ cm/s | 624 ng·h/mL | > 679 µg/mL | 1.8 | 144% | 125000 | 2000 ng·h/mL | 5.7 | 783 ng/mL | 0.0008 µM | 4.1 L/kg | 0.42 | 3.2 | > 100 µM | 0.02 | 0.022 | 3 h | clearance [5]: 66 mL/min/kg; bioavailability [7]: 82%; AUC(0-inf) [16]: 253 ng·h/mL
